Hits are enriched below; roughly 3.1% of the tested compounds scored in any of these assays.
hERG rescue = hERG rescue from dofetilide block, primary screen, cell-based, CHO-hERG, FluxOR thallium flux, dofetilide IC70 | hit rate 0.51% among 310,000 | dofetilide IC70 present | activation (rescue from dofetilide block), less the hit threshold, % at 10 µM | AID 1511, 2009;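 active means activation above the mean of controls blocked by dofetilide plus 5 SD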;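 further: thallium influx through hERG after potassium depolarization seen as dye fluorescence rise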
KCNK3 block = human KCNK3 channel inhibitors, primary screen, CHO cells, FluxOR thallium flux, B-score. FluxOR fluorescence; hits give low values. Potassium channel subfamily K member 3 (Homo sapiens), O14649. AID 602410, 2012. hit rate 0.84% among 340,000. B-score at 10 µM;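 active means B-score under library mean minus 4 SD, starting fluorescence ratio at most library mean plus 5 SD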;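 further: more negative B-score means stronger inhibition of thallium flux through KCNK3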
KCNK9 inh = KCNK9 potassium channel inhibitors, primary screen, HEK293 cells, thallium flux; Potassium channel subfamily K member 9 (Homo sapiens), Q9NPC2; FluxOR thallium flux fluorescence; hits give low values; B-score at 10 µM; AID 488922, 2010; hit rate 1.2% among 310,000;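 active means ratio B-score over 3 SD below the library mean, with starting fluorescence within 5 SD of its mean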;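 further: negative B-score means less thallium flux so channel inhibition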
Target sequence (Q9NPC2 whole entry, looked up): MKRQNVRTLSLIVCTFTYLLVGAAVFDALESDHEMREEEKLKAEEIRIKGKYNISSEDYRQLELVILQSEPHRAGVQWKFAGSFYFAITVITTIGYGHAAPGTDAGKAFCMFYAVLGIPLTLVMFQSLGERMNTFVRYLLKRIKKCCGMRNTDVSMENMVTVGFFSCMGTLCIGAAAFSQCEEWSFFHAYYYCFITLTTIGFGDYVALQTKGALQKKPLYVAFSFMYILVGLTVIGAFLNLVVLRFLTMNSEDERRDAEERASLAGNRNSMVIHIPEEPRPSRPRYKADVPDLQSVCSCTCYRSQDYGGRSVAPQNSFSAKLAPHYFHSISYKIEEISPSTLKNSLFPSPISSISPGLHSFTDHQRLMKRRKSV
KCNQ1 act = potentiators or activators of KCNQ1 channel, primary screen, cell-based, thallium flux, high-throughput | B-score at 10 µM | CHO-K1 KCNQ1, thallium flux FluxOR fluorescence; hits give high values | AID 2648, 2010 | Potassium voltage-gated channel subfamily KQT member 1 (Homo sapiens), P51787 | hit rate 0.35% among 310,000;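 active means fluorescence ratio B-score, a plate-corrected score, at least three library SD, with initial intensity B-score within 5 SD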
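System: Stable KCNQ1 CHO-K1 line | Incubation: 90 min dye loading and 20 min compound exposure, both at room temperature | Measure: Ratio B score | Medium: Assay buffer for compound exposure, DMSO matched across wells | Compound dosing: Single-concentration screen | Probe or stimulus: K+/Tl+ depolarizing stimulus | Measured by: Kinetic FluxOR fluorescence, 10 s baseline plus 110 s post-stimulus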
KCNQ1 inh = inhibitors of human KCNQ1 channel, primary screen, cell-based, thallium flux, high-throughput; CHO-K1 KCNQ1, FluxOR thallium flux fluorescence; hits give high values; B-score at 10 µM; hit rate 1.3% among 310,000; AID 2642, 2010;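 active means compounds whose thallium flux B-score, printed positive for inhibition, exceeds three library SD while starting fluorescence stays within three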;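 further: channel opened by potassium depolarization with thallium stimulus after 20 min compound exposure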
Active calls of the source: *.

Results for O=C(CCl)N(Cc1cc(=O)[nH]c2ccccc12)c1ccccc1 ?
hERG rescue: -7; KCNK3 block: inactive; KCNK9 inh: inactive; KCNQ1 act: inactive; KCNQ1 inh: inactive

Results for COc1ccc(C(=O)N2CCN(c3cnn(-c4ccccc4)c(=O)c3Cl)CC2)cc1 ?
hERG rescue: -8; KCNK3 block: inactive; KCNK9 inh: inactive; KCNQ1 act: inactive; KCNQ1 inh: inactive

What do the screens show for `O=C(CN1CCCN(S(=O)(=O)c2ccc(Br)s2)CC1)Nc1ccc(Cl)cc1`?
hERG rescue: -12; KCNK3 block: -9.3*; KCNK9 inh: inactive; KCNQ1 act: inactive; KCNQ1 inh: inactive

What do the screens show for `COC(=O)c1ccc(Oc2cc(C)nc(NCc3ccccc3)n2)cc1`?
hERG rescue: -4; KCNK3 block: inactive; KCNK9 inh: inactive; KCNQ1 act: inactive; KCNQ1 inh: inactive

Results for COc1ccc(C2(c3ccc(OC)cc3)NC(=O)N(CC(=O)Nc3ccc(OC(F)F)cc3)C2=O)cc1 ?
hERG rescue: -2; KCNK3 block: inactive; KCNK9 inh: inactive; KCNQ1 act: inactive; KCNQ1 inh: 9*

How did O=C(O)CN1C(=O)/C(=C\c2cc(Br)ccc2OCc2ccccc2Cl)SC1=S do in these assays?
hERG rescue: -10; KCNK3 block: inactive; KCNK9 inh: inactive; KCNQ1 act: inactive; KCNQ1 inh: inactive

How did CC(C)(C)OC(=O)NCCCC[C@H](NC(=O)c1nc[nH]c1C(=O)N[C@@H](CCCCNC(=O)OC(C)(C)C)C(=O)OC(C)(C)C)C(=O)OC(C)(C)C do in these assays?
hERG rescue: -10; KCNK3 block: inactive; KCNK9 inh: -7*; KCNQ1 act: inactive; KCNQ1 inh: inactive

Results for O=C(NCc1ccccn1)C1CCN(Cc2cccc(OCc3ccccc3)c2)CC1 ?
hERG rescue: -6; KCNK3 block: inactive; KCNK9 inh: inactive; KCNQ1 act: 8*; KCNQ1 inh: inactive

What do the screens show for `CCOC(=O)c1cnc(SC)nc1Sc1ccccc1Cl`?
hERG rescue: -10; KCNK3 block: inactive; KCNK9 inh: inactive; KCNQ1 act: inactive; KCNQ1 inh: 6*

Results for CC(OC(=O)c1cc(S(=O)(=O)N2CCOCC2)ccc1F)C(=O)NC1CCCC1 (stereo unspecified) ?
KCNK3 block: inactive

What do the screens show for `OC1CCC(NC(=S)Nc2ccc(SC(F)F)cc2)CC1` (stereo unspecified)?
hERG rescue: -6; KCNK3 block: inactive; KCNK9 inh: inactive; KCNQ1 act: inactive; KCNQ1 inh: inactive

How did COCCNC(=O)COC(=O)c1ccc(OCC(=O)Nc2ccccc2OC)c(OC)c1 do in these assays?
hERG rescue: -11; KCNK3 block: inactive; KCNK9 inh: inactive; KCNQ1 act: inactive; KCNQ1 inh: inactive

What do the screens show for `CCN(Cc1ccccc1)C(=O)c1oc2ccc(C)cc2c1C`?
hERG rescue: 5.0*; KCNK3 block: inactive; KCNK9 inh: inactive; KCNQ1 act: inactive; KCNQ1 inh: inactive

Results for Cc1cc(C)c(C#N)c(N2CCN(CCOc3ccc(Cl)cc3)CC2)n1 ?
hERG rescue: -13; KCNK3 block: inactive; KCNK9 inh: inactive; KCNQ1 act: inactive; KCNQ1 inh: inactive

Results for COCc1ccc(CN2CCC(C(=O)Nc3cccc(-c4cccc(Cl)c4)c3)CC2)o1 ?
hERG rescue: -32; KCNK3 block: inactive; KCNK9 inh: inactive; KCNQ1 act: inactive; KCNQ1 inh: 8*

What do the screens show for `COc1ccc(NC(=O)COc2cc(O)c3c(c2)OC(C)(C)CC3=O)cc1`?
hERG rescue: -8; KCNK3 block: inactive; KCNK9 inh: inactive; KCNQ1 act: inactive; KCNQ1 inh: inactive

How did CCc1ccc2c(COC(=O)C3CSC4(C)CCC(=O)N34)cc(=O)oc2c1 (stereo unspecified) do in these assays?
KCNK3 block: inactive

How did CCN(CC)c1ccc(C(=C2C=CC(=[N+](CC)CC)C=C2)c2ccc(N(CC)CC)cc2)cc1 do in these assays?
KCNK3 block: -12*

How did CN(C)c1ccc(/C=N\NC(=S)SCN2C(=O)C3CCC(C)(C2=O)C3(C)C)cc1 (stereo unspecified) do in these assays?
KCNK3 block: inactive

Results for Cc1noc(N)c1C(=O)Nc1ccc(F)cc1 ?
hERG rescue: -8; KCNK3 block: inactive; KCNK9 inh: inactive; KCNQ1 act: inactive; KCNQ1 inh: inactive
